Here are results for 18 compounds from article PMC9605878 (Cell Chemical Biology, 2022).

In brackets after ≈: the same amount, converted by molar mass. Like-named read-outs stand apart in the source and are kept apart here. Where only a bound is given, the exact number is not on record here.

Data set [1] concerns S. aureus SH1000 in mixed biofilm with P. aeruginosa PAO1. Description: Mixed-species biofilm, S. aureus component. The class given is cell-based, Staphylococcus aureus. The settings on record: tobramycin alone (100 μg/mL, 4 h). Summed up: (§1)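 GFP-tagged S. aureus SH1000 and mCherry-tagged P. aeruginosa PAO1 grown 16 h in RPMI-1640, diluted 1:100, regrown to OD600 ~0.5, then diluted to OD600 0.1 and 0.01 respectively. S. aureus seeded on glass coverslips for 1 h static, then P. aeruginosa added (10:1). Test compound (100 μM) or DMSO added; 48 h at 37°C. Where required, tobramycin (100 μg/mL) added for a further 4 h. Confocal imaging, biomass quantified per species; 3 experiments ±SD.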

Data set [2] concerns P. aeruginosa PAO1 in mixed biofilm with S. aureus SH1000. Description: Mixed-species biofilm, P. aeruginosa component. The class given is cell-based, Pseudomonas aeruginosa. The settings on record: tobramycin alone (100 μg/mL, 4 h). Summed up: as §1
The target in data set [3] is S. aureus membranes. Conditions: read-out: Kd (membrane-active agent); ref Murray et al., 2014; cited from earlier work.
The test system of the next data set is S. aureus strain RN6390B. Description: S. aureus MIC, broth microdilution. The class given is cell-based, Staphylococcus aureus. The method in brief: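 Broth microdilution MIC in Müller–Hinton broth at 37°C; S. aureus also tested in MHB containing 10% FBS.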
On the technique in general: Broth dilution looks for growth in wells or tubes with falling amounts of substance.

Another data set is described as follows: Chrome azurol S. The class given is physicochemical. The settings on record: 50 μM, PBS pH 7.4. Summed up:
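PBS (pH 7.4) with test compound (50 μM), or without it as reference, mixed with an equal volume of CAS assay solution. A630 read after 15 min at room temperature. Siderophore units = […].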

For data set [4], the system named is S. aureus membranes. Description: Membrane dipole potential. The class given is binding, Staphylococcus aureus. The settings on record: for change in membrane dipole potential: fixed concentration 40 μM, fluorescence ratio R(460/520). Summed up: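 Isolated S. aureus membranes labelled with the dipole-potential probe di-8-ANEPPS. Dipole potential change followed as fluorescence ratio R(460/520), at a fixed 40 μM per compound. Kd obtained from binding curves versus compound concentration by the dual-wavelength ratiometric method, with methanol included. Mean of three independent experiments ±SD.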

The test system of data set [5] is defibrinated rabbit red blood cells. The data set can be described thus: Haemolytic activity. The class given is cell-based. The method in brief: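 Defibrinated rabbit blood incubated in PBS for 60 min with test compound or Triton X-100 (positive control). Samples pelleted and supernatant A543 measured. Percent haemolysis calculated relative to the Triton X-100 control.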

The test system of another data set is Staphylococcal cells. Description: Dissipation of transmembrane potential. The class given is cell-based, Staphylococcus aureus. Conditions: 10 μM test compound. The method in brief:
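Staphylococcal cells suspended in 50 mM potassium phosphate buffer, pH 7, with 5 μM DiSC3(5). Fluorescence (ex 650, em 680 nm) monitored over 200 s. Test compound (10 μM) added once signal stabilised. Valinomycin (5 μM) then added for complete depolarisation. Novobiocin and chloramphenicol (10 μg/ml) served as negative controls. Three independent repeats, representative traces.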

Another data set relates to PqsR. Conditions: read-out: PqsR IC50; ref Ilangovan et al., 2013; cited from earlier work.
The subject of data set [6] is S. aureus strain USA300 JE2. The data set can be described thus: Membrane permeabilization. Conditions: 10 μM, relative to nisin 0.6 μM. The class given is cell-based, Staphylococcus aureus. The method in brief:
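USA300 JE2 grown overnight in CYGP, washed in 100 mM phosphate buffer pH 7, resuspended to OD600 0.1 and exposed to test compound for 1 h at 37°C. Nisin (0.6 μM) used as positive control. Cell-free supernatant ATP measured by luminescence kit. For PI uptake, cells held in phosphate buffer pH 7 with PI (10 μg/ml), 10 min dark at RT, washed, then read (ex 575/em 630 nm). Mean of three experiments ±SD.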

[7] abbreviates: S. aureus RN6390B, broth microdilution.

As to `NC[C@H]1O[C@H](O[C@H]2[C@H](O)[C@@H](O[C@H]3O[C@H](CO)[C@@H](O)[C@H](N)[C@H]3O)[C@H](N)C[C@@H]2N)[C@H](N)C[C@@H]1O` [tobramycin], the S. aureus biomass entry in data set [1] was “clearly protected”. For the same compound, the “reduction of P. aeruginosa biomass” value in [2] was around 60%.

Turning to `CCCCCCCCCCCCCC(=O)C1=C(O)COC1=O` [Compound C14-TOA, 3-tetradecanoyltetronic acid], the Kd (in general, the constant that tells how readily two partners part at equilibrium) on S. aureus membranes [3] is 4 µM.

In the case of `CCCCCCCCCc1nc2cc(Cl)ccc2c(=O)[nH]1` [Compound 4, 7-Chloro-2-n-nonylquinazolin-4(3H)-one], in the data set on S. aureus strain RN6390B (Staphylococcus aureus, RN6390B), the MIC – broadly, the least concentration at which growth counts as inhibited – was above 100 µM.

As for `CCCCCCCc1[nH]c2ccccc2c(=O)c1O` [PQS, 2-Heptyl-3-hydroxy-4(1H)-quinolone], the iron-chelating properties entry in “Chrome azurol S” is listed as “sequestered iron”.

Turning to `CCCCCCCCCc1[nH]c2ccccc2c(=O)c1O` [Compound C9-PQS, reference compound], in the data set with S. aureus membranes [4], the “change in membrane dipole potential” value was “little impact”.

`CCCCCCCCCc1nc2ccccc2c(=O)[nH]1` [Compound 2] showed an MIC in the data set on S. aureus strain RN6390B (setting [7]) above 100 µM. For the same compound, the “change in membrane dipole potential” value in the data set on S. aureus membranes [4] is given as “little impact”.

Turning to `CCCCCCCCCc1nc2cc(Cl)ccc2c(=O)n1N` [Compound 19], in the data set on S. aureus strain RN6390B (setting [7]), the MIC is above 100 µM. Further, the “hemolytic activity” value in data set [5] is given as “not hemolytic”. For the same compound, the “change in membrane dipole potential” value in the data set on S. aureus membranes [4] is “increased”. For the same compound, in the data set on Staphylococcal cells, the “DiSC3(5) fluorescence / transmembrane potential” value was “does not increase fluorescence”. In addition, the IC50 – broadly, the midpoint of a concentration-inhibition curve – with PqsR is 5 µM.

In turn, `CCCCCCCCCc1nc2cc(F)ccc2c(=O)n1OC` [Compound 39] returned an MIC in the data set on S. aureus strain RN6390B (setting [7]) above 100 µM.

The compound `CCCCCc1nc2ccccc2c(=O)n1N` [Compound 7] showed an MIC against S. aureus strain RN6390B (setting [7]) above 100 µM.

As for `CCCCCCCCCc1nc2cc(Cl)ccc2c(=O)n1CCO` [Compound 45, 7-Chloro-3-(2-hydroxyethyl)-2-n-nonylquinazolin-4(3H)-one], the MIC in the data set with S. aureus strain RN6390B (setting [7]) was above 100 µM; in the data set with S. aureus strain RN6390B (Staphylococcus aureus, RN6390B), above 100 µM.

As to `CCCCCCCCCc1nc2cc(F)ccc2c(=O)n1N` [Compound 18], the MIC against S. aureus strain RN6390B (setting [7]) is above 100 µM.

For the compound `CCCCCCCC1Nc2ccccc2S(=O)(=O)N1` (stereo not shown) [Compound 5, 3-n-Heptyl-3,4-dihydro-2H-benzo[e][1,2,4]thiadiazine 1,1-dioxide], the “S. aureus growth-inhibitory activity” value with S. aureus strain RN6390B was “inactive”. Moreover, the MIC with S. aureus strain RN6390B (Staphylococcus aureus, RN6390B) is above 100 µM.

Consider `CCCCCCCCCc1nc2cc(Cl)ccc2c(=O)n1CCCCN` [Compound 35, 3-(4-Aminobutyl)-7-chloro-2-n-nonylquinazolin-4(3H)-one], for which the MIC against S. aureus strain RN6390B (Staphylococcus aureus, RN6390B) came to 12.5 µM (≈ 4.72 µg/mL). Further, the “change in membrane dipole potential” value in the data set with S. aureus membranes [4] was “greatest changes in dipole potential”. Moreover, the Kd on S. aureus membranes [4] (read-out: Kd (membrane binding), binding curves, di-8-ANEPPS) was determined as 5.2 ± 0.3 µM. In the data set on Staphylococcal cells, the “DiSC3(5) fluorescence / transmembrane potential” value is “increase in fluorescence”. The “cellular ATP loss and PI uptake” value in data set [6] is listed as “significant cellular ATP loss alongside the reciprocal uptake of PI”.

Take `CCCCCCCCCC1Nc2ccccc2S(=O)(=O)N1` (stereo not shown) [Compound 6, 3-n-Nonyl-3,4-dihydro-2H-benzo[e][1,2,4]thiadiazine 1,1-dioxide]: in the data set on S. aureus strain RN6390B, the “S. aureus growth-inhibitory activity” value is “inactive”. The compound also yielded an MIC against S. aureus strain RN6390B (Staphylococcus aureus, RN6390B) above 100 µM.

Regarding `CCCCCCCCCc1nc2cc(F)c(F)cc2c(=O)n1N` [Compound 22], the MIC with S. aureus strain RN6390B (setting [7]) is above 100 µM.

In the data set with S. aureus strain RN6390B (setting [7]), `CCCCCCCc1nc2ccccc2c(=O)[nH]1` [Compound 1] displayed an MIC above 100 µM.

In the data set on S. aureus strain RN6390B (setting [7]), `CCCCCCCc1nc2ccccc2c(=O)n1N` [Compound 8] yielded an MIC above 100 µM.

Take `Cc1nc2ccccc2c(=O)n1N` [Compound 17, 3-Amino-2-methylquinazolin-4(3H)-one]: in the data set on S. aureus strain RN6390B (Staphylococcus aureus, RN6390B), the MIC is above 100 µM.
